Series [1] has as its system patients. The note with it: cited from earlier work.
The next series is described as follows: Population PK analysis. The format is in vivo, human. The method, boiled down:
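Oral dosing; patients fasted 1 h before and 2 h after. Sparse plasma samples were taken pre-dose and 1–3 h post-dose on days 29, 43 and 99, with richer sampling on the intermittent schedule. Two-compartment model with first-order absorption and elimination, fitted by first-order conditional estimation with interaction. It estimated clearance, intercompartment clearance, central/peripheral volumes, absorption rate, inter-subject variability and residual error, and explored covariates.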

The test system of series [2] is patients. The settings on record: cited from earlier work. This is another data set of the same source.
Setting [3] is: GSK458 as mono-therapy, estimate (SD).

With `CC(=O)Nc1cccc(-n2c(=O)n(C3CC3)c(=O)c3c(Nc4ccc(I)cc4F)n(C)c(=O)c(C)c32)c1` [trametinib], the “Most frequently reported treatment-related toxicities, single agent” value with patients [1] was “rash or acneiform dermatitis, diarrhea, fatigue, nausea, and vomiting”. In addition, the Plasma half-life entry in the series on patients [1] (no reference given) is given as “five days”. In the series with patients [1] (once daily), the “Recommended phase II dose (RP2D), single agent” value is 2 mg.
Consider `COc1ncc(-c2ccc3nccc(-c4ccnnc4)c3c2)cc1NS(=O)(=O)c1ccc(F)cc1F` [GSK458], for which, in the series “Population PK analysis” (setting [3]), the “Clearance, CL/F” value is 3.88 (1.9) L/h; the “Volume of central compartment Vc/F” value was 17.81 (17.4) L; the “Volume of peripheral compartment Vp/F” value was 54.67 (48.7) L. In addition, in the series “Population PK analysis” (human, in vivo, oral), the Vd was 8.95 L and the clearance is 54.2 mL/min. The “PK of GSK458 alone versus in combination with trametinib (post hoc estimates)” value in the series “Population PK analysis” (in vivo) is “No significant difference was observed”. In “Population PK analysis” (population PK model of GSK458), the Inter-compartment clearance came out at 2.71 L/h, the “Inter-individual variability on central volume” value was around 97%, the “Inter-individual variability on clearance” value is “approximately 53%” and the “Peripheral volume of distribution” value is on record as 38.4 L. For the same compound, the “Most frequently reported treatment-related adverse events, single agent” value in the series with patients [2] is “diarrhea, fatigue, nausea, decreased appetite, vomiting, and hyerpglycemia”. Moreover, the “Maximum tolerated dose (MTD), single agent” value with patients [2] (once daily) is 2.5 mg.

Values taken from PMC7574157 (Investigational new drugs, 2016).
